According to ChEMBL document CHEMBL2346587, “Design, synthesis, and evaluation of a water-soluble antofine analogue with high antiproliferative and antitumor activity” (Bioorg Med Chem, 2013):
Active and inactive are the calls of the source. The calls are words filed in the database; no cut-off is given here.

Assays:
HCT-15 = experiment: Cytotoxicity against human HCT15 cells after 72 hrs by SRB assay; format: functional, cell-based; conditions: HCT-15, 72 h
Procedure, shortened: (§1)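 SRB growth assay: 5 × 10^3 cells/well exposed to a concentration series for 72 h; fixed in 10% TCA 30 min at 4 °C, stained with 0.4% SRB in 1% acetic acid 30 min, dye dissolved in 10 mM Tris pH 10.0, absorbance at 515 nm. Viability relative to vehicle control; IC50 by non-linear regression; at least three experiments. A549-Pa is a paclitaxel-resistant A549 subline.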

A549 [1] = experiment: Cell cycle arrest in human A549 cells assessed as accumulation at G0/G1 phase at 100 nM after 24 hrs by flow cytometry (reference value: 62.38 %); format: functional
A549 [2] = experiment: Antitumor activity against paclitaxel-resistant human A549 cells xenografted in athymic nu/nu BALB/c mouse assessed as inhibition of tumor growth at 10 mg/kg, ip administered 35 days post-implantation 3 times a week relative to control; format: functional; conditions: 840 h, route intraperitoneal, read-out: TGI
Procedure, shortened: (§2)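 Female athymic BALB/c nu/nu mice, six weeks old; 2 × 10^6 A549 or A549-Pa cells in 0.1 mL RPMI injected s.c. into right flank on day 0. Dosing began at 95–100 mm3 tumour volume: drug in 1% cremophore in PBS given i.p. three times weekly; controls got vehicle; five mice/group. Tumour volume tracked every 3–5 days; tumours excised and weighed at end; sections immunostained for Ki-67.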

[3] = molecular target: T1, ATP-dependent translocase ABCB1 (Homo sapiens, UniProt P08183); experiment: Inhibition of P-gp activity in human paclitaxel-resistant A549 cells assessed as rhodamine 123 accumulation at 200 nM after 72 hrs by FACS analysis (reference value: 14.4 %); format: cell-based; parameters: scale not given: the % may be the effect or the level left; conditions: a549, 72 h, 0.2 µM
T1 sequence (P08183 whole entry): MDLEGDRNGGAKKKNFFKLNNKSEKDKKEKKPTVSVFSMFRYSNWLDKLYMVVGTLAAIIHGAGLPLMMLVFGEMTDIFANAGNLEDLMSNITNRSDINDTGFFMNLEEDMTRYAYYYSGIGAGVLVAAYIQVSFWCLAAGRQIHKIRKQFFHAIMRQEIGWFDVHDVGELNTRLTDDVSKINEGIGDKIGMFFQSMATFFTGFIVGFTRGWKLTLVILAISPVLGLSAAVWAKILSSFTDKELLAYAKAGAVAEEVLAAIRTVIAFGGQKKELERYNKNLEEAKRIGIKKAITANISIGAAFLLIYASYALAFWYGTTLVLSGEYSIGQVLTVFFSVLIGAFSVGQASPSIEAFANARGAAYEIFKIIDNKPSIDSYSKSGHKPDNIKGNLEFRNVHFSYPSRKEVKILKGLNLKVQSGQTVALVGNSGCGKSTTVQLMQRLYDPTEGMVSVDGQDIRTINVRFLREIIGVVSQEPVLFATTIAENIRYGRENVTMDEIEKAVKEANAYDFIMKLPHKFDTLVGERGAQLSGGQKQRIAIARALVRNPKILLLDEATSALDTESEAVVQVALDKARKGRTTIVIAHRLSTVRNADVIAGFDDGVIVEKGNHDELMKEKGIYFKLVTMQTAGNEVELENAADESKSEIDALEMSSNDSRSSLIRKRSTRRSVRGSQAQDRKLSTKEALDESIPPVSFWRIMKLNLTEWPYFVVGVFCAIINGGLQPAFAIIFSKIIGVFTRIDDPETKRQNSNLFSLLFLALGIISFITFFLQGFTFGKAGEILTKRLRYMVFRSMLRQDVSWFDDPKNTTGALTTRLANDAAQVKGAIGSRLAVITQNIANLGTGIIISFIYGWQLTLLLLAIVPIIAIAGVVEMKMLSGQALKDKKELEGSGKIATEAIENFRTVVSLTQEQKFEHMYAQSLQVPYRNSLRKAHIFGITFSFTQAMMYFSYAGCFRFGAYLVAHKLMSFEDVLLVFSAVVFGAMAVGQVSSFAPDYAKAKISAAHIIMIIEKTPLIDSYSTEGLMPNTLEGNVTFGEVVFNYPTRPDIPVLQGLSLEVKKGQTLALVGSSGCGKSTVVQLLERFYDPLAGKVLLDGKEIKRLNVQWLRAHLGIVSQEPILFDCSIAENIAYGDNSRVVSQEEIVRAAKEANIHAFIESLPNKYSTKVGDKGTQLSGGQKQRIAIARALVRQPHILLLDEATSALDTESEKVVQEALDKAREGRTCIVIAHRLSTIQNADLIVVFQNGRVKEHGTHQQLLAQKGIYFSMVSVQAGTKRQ

A549 [4] = experiment: Antitumor activity against human A549 cells xenografted in athymic nu/nu BALB/c mouse assessed as inhibition of tumor growth at 5 mg/kg, ip administered 35 days post-implantation 3 times a week relative to control; format: functional; conditions: 840 h, route intraperitoneal, read-out: TGI; procedure, shortened: as §2
[5] = molecular target: T1, ATP-dependent translocase ABCB1; experiment: Inhibition of P-gp activity in human […] A549 cells potentiation of 10 uM paclitaxel-induced cytotoxicity at 0.2 uM by SRB assay; format: cell-based; conditions: a549, 0.2 µM
[6] = molecular target: T1, ATP-dependent translocase ABCB1; experiment: Inhibition of P-gp activity in human paclitaxel-resistant A549 cells potentiation of 10 uM paclitaxel-induced cytotoxicity at 0.2 uM by SRB assay; format: cell-based; conditions: a549, 0.2 µM
Procedure, shortened: (§3)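 A549-Pa cells plated at 5 × 10^4 cells/well and co-treated for 48 h with the compound (0–200 nM) plus paclitaxel or gefitinib; growth inhibition by SRB assay. Combination index computed at the 50% inhibition level as CI = D1/(Dx)1 + D2/(Dx)2, comparing combined versus single-agent concentrations.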

[7] = molecular target: T1, ATP-dependent translocase ABCB1; experiment: Inhibition of P-gp activity in human paclitaxel-resistant A549 cells potentiation of 5 uM paclitaxel-induced cytotoxicity at 0.1 uM by SRB assay; format: cell-based; conditions: a549, 0.1 µM; procedure, shortened: as §3
A549 [8] = experiment: Inhibition of MDR-1 gene expression in human paclitaxel-resistant A549 cells at 50 to 200 nM after 48 hrs by RT-PCR analysis; format: functional, cell-based
Procedure, shortened: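 A549-Pa cells (1 × 10^5 per 100 mm dish) exposed for 48 h; RNA isolated with TRI reagent, 1 µg reverse-transcribed with AMV RT and oligo(dT)15. MDR-1 amplified with specific primers: 94 °C 4 min; 35 cycles of 94 °C 30 s, 55 °C 30 s, 72 °C 30 s; 72 °C 5 min. Products resolved on 2% agarose, SYBR Safe stained.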

A549 [9] = experiment: Inhibition of P-gp protein expression level in human paclitaxel-resistant A549 cells at 50 to 200 nM after 48 hrs by Western blot analysis; format: functional, cell-based
Procedure, shortened: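 A549-Pa cells, with parent A549 for comparison, were exposed to compound for 48 h. Lysates were made in boiling SDS sample buffer and protein measured by BCA. Equal protein (25–50 µg) was run on 8–15% SDS-PAGE, transferred to PVDF and blocked in 5% milk/PBST. Anti-P-gp primary was applied overnight at 4 °C, then secondary antibody and ECL detection.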

A549 [10] = experiment: Inhibition of AKT phosphorylation at T308 residue in human A549 cells at 50 to 400 nM after 24 hrs by Western blot analysis; format: cell-based
Procedure, shortened: (§4)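 A549 cells plated at 3 × 10^5 per 60 mm dish, grown 24 h, then exposed to a concentration series for 24 h. Lysed in boiling SDS sample buffer with NaF and orthovanadate; protein by BCA; 25–50 µg run on 8–15% SDS-PAGE, transferred to PVDF, blocked in 5% milk/PBST, primary antibodies overnight at 4 °C, secondary 1–2 h, ECL detection.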

A549 [11] = experiment: Effect on CDK2 protein expression at G0/G1 phase in human A549 cells at 50 to 400 nM after 24 hrs by Western blot analysis; format: functional, cell-based; procedure, shortened: as §4
A549 [12] = experiment: Inhibition of AKT activation in human A549 cells assessed as reduction in c-myc protein expression at 50 to 400 nM after 24 hrs by Western blot analysis; format: cell-based; procedure, shortened: as §4
A549 [13] = experiment: Inhibition of AKT/c-myc signaling in human A549 cells assessed as reduction in phospho-Rb level at 50 to 400 nM after 24 hrs by Western blot analysis; format: cell-based; procedure, shortened: as §4
[14] = Inhibition of Wnt signaling in human A549 cells assessed as reduction in cyclin D1 protein expression at 50 to 400 nM after 24 hrs by Western blot analysis; format: cell-based
Procedure, shortened: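 A549 cells were seeded at 3 × 10^5 per 60 mm dish, grown 24 h, then given graded compound concentrations for 24 h. Lysis was in boiling SDS buffer, with BCA protein assay. 25–50 µg per lane was run on 8–15% SDS-PAGE and blotted to PVDF. Primary antibodies (1:1000–1:2000) went on overnight at 4 °C, then secondary and ECL read-out.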

A549 [15] = experiment: Cell cycle arrest in human A549 cells assessed as accumulation at sub-G1 phase at 200 nM after 24 hrs by flow cytometry (reference value: 1.40 %); format: functional
A549 [16] = experiment: Cell cycle arrest in human A549 cells assessed as accumulation at G2/M phase at 100 nM after 24 hrs by flow cytometry (reference value: 22.84 %); format: functional
A549 [17] = experiment: Cell cycle arrest in human A549 cells assessed as accumulation at S phase at 100 nM after 24 hrs by flow cytometry (reference value: 13.38 %); format: functional
A549 [18] = experiment: Cell cycle arrest in human A549 cells assessed as accumulation at S phase at 200 nM after 24 hrs by flow cytometry (reference value: 13.38 %); format: functional
A549 [19] = experiment: Cell cycle arrest in human A549 cells assessed as accumulation at G0/G1 phase at 200 nM after 24 hrs by flow cytometry (reference value: 62.38 %); format: functional
A549 [20] = experiment: Cytotoxicity against human A549 cells after 72 hrs by SRB assay; format: functional, cell-based; conditions: A549, 72 h; procedure, shortened: as §1
A549 [21] = experiment: human A549 cells assessed as morphological changes at 50 to 400 nM after 24 hrs by inverted phase-contrast microscopy

Activity [3]: 37.1%
Structure (SMILES): COc1ccc2c3c(c4cc(OC)c(OC)cc4c2c1)C[C@@]1(CO)CCCN1C3
IC50 (HCT-15): 160 nM
Activity (A549 [1]): 68.38%
inhibition in vivo at 10 mg/kg (A549 [2]): 54.8%
inhibition in vivo at 5 mg/kg (A549 [4]): 54.9%
fractional inhibitory concentration index (FICI) [5]: 1.002
fractional inhibitory concentration index (FICI) [6]: 0.413
fractional inhibitory concentration index (FICI) [7]: 0.391
inhibition (A549 [8]): Active
inhibition (A549 [9]): Active
inhibition (A549 [10]): Active
Activity (A549 [11]): inactive
inhibition (A549 [12]): Active
inhibition (A549 [13]): Active
inhibition [14]: Active
Activity (A549 [15]): 1.29%
Activity (A549 [16]): 18.53%
Activity (A549 [17]): 10.78%
Activity (A549 [18]): 10.94%
Activity (A549 [19]): 69.43%
IC50 (A549 [20]): 120 nM
Activity (A549 [21]): Active
